Results from ChEMBL document CHEMBL3217641, “Structure-function study of gemini derivatives with two different side chains at C-20, Gemini-0072 and Gemini-0097” (Medchemcomm, 2011).
pEC50, pIC50: −log10 of the molar value.

Experiments:
[1] = molecular target: T1, Vitamin D3 receptor A (Danio rerio, UniProt Q9PTN2); assay: Agonist activity at zebrafish gal4-VDR LBD expressed in human MCF7 cells by luciferase reporter gene based transactivation assay; format: cell-based
T1 sequence (Q9PTN2 whole entry): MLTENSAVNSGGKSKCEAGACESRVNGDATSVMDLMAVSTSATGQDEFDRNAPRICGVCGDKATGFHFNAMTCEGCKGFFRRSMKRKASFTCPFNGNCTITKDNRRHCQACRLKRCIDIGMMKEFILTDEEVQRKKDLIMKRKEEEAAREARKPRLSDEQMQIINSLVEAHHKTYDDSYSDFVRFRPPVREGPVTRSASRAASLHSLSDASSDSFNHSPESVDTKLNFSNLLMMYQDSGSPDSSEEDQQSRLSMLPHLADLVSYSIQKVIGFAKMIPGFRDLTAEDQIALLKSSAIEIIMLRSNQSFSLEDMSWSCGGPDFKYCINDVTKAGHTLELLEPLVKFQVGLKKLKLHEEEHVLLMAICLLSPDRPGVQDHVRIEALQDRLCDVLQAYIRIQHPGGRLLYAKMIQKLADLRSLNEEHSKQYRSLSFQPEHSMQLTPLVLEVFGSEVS
How it was run: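 MCF-7 cells (10^5/well) were grown overnight in phenol red-free DMEM with 10% charcoal-treated FBS and 0.6 μg/ml insulin. They were transfected with jetPEI using Gal4DBD-zVDR(156–453) (25 ng), ptk-LUC reporter (250 ng) and β-galactosidase control (50 ng). After 10 h, ligand at 0.1–100 nM or DMSO solvent was added. After 24 h, luciferase was read, normalized to β-gal, in triplicate.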

[2] = Antiproliferative activity against ER positive human MCF10CA1a cells after 3 days by [3H]thymidine uptake assay relative to 1alpha,25(OH)2D3; format: functional
[3] = Antiproliferative activity against ER positive human MCF10CA1a cells after 3 days by [3H]thymidine uptake assay; format: functional
[4] = Antiproliferative activity against ER positive human MCF10AT1 cells after 3 days by [3H]thymidine uptake assay; format: functional
[5] = Antiproliferative activity against ER positive human MCF10AT1 cells after 3 days by [3H]thymidine uptake assay relative to 1alpha,25(OH)2D3; format: functional
[6] = Antiproliferative activity against ER negative human MCF10DCIS.com cells after 3 days by [3H]thymidine uptake assay relative to 1alpha,25(OH)2D3
[7] = Antiproliferative activity against ER negative human MCF10DCIS.com cells after 3 days by [3H]thymidine uptake assay
[8] = molecular target: T2, Vitamin D3 receptor A (Danio rerio) (UniProt Q9PTN2); assay: Agonist activity at zebrafish gal4-VDR LBD expressed in human MCF7 cells by luciferase reporter gene based transactivation assay relative to 1alpha,25(OH)2D3; format: cell-based; settings: tested as the 2H-labelled form
T2 sequence (whole entry): T1 sequence (Q9PTN2 whole entry)
How it was run: (§1)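 Transient transfection of MCF-7 cells (10^5/well, grown overnight in phenol red-free DMEM with 10% charcoal-treated FBS, gentamicin, insulin) with Gal4DBD-zVDR(156–453), ptk-LUC reporter, β-galactosidase control and carrier plasmid via jetPEI. After 10 h, ligands at 0.1, 1, 10, 100 nM versus DMSO solvent for 24 h. Luciferase normalized to β-galactosidase; triplicates, mean and S.D.; EC50 derived.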

[9] = molecular target: T2, Vitamin D3 receptor A (Danio rerio); assay: Agonist activity at zebrafish gal4-VDR LBD expressed in human MCF7 cells by luciferase reporter gene based transactivation assay relative to parental gemini; format: cell-based; settings: tested as the 2H-labelled form; how it was run: as §1

| Structure (SMILES) | pEC50 [1] | fold change (FC) [2] | pIC50 [3] | pIC50 [4] | fold change (FC) [5] | fold change (FC) [6] | pIC50 [7] | fold change (FC) [8] | fold change (FC) [9] |
| --- | --- | --- | --- | --- | --- | --- | --- | --- | --- |
| [2H]C([2H])([2H])C(O)(CCC[C@@H](CC#CC(O)(C(F)(F)F)C(F)(F)F)[C@H]1CC[C@H]2/C(=C/C=C3C[C@H](O)C[C@@H](O)C3)CCC[C@]12C)C([2H])([2H])[2H] | 9.82 | 10 | 10.05 | 9.64 | 10 | 10 | 9.64 | – | – |
| [2H]C([2H])([2H])C(O)(CCC[C@H](CC#CC(O)(C(F)(F)F)C(F)(F)F)[C@H]1CC[C@H]2/C(=C/C=C3C[C@H](O)C[C@@H](O)C3)CCC[C@]12C)C([2H])([2H])[2H] | 9.60 | 10 | 9.82 | 9.29 | 10 | 10 | 9.44 | – | – |
| CC(C)(O)CCC[C@H](CC#CC(O)(C(F)(F)F)C(F)(F)F)[C@H]1CC[C@H]2/C(=C/C=C3C[C@H](O)C[C@@H](O)C3)CCC[C@]12C | – | – | – | – | – | – | – | 22 | 5 |
| C=C1/C(=C\C=C2/CCC[C@]3(C)[C@@H](C(CCCC(C)(C)O)CCCC(C)(C)O)CC[C@@H]23)C[C@H](O)C[C@H]1O | 8.92 | – | – | – | – | – | – | – | – |
| CC(C)(O)CCC[C@@H](CC#CC(O)(C(F)(F)F)C(F)(F)F)[C@H]1CC[C@H]2/C(=C/C=C3C[C@H](O)C[C@@H](O)C3)CCC[C@]12C | – | – | – | – | – | – | – | 36 | 8 |
